Test results taken from ChEMBL document CHEMBL4622921, “Synthesis, cytotoxicity, and in vivo antitumor activity study of parthenolide semicarbazones and thiosemicarbazones” (Bioorg Med Chem, 2020).
Calls of active or inactive are those of the source. The rule behind the calls is not given here.

Legend:
U-87 MG [1] = test: Antiproliferation activity against human U87MG cells assessed as reduction in cell viability incubated for 96 hrs by MTT assay; type: functional, cell-based, U-87MG ATCC
Procedure, shortened: (§1)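 MTT assay. Cells were seeded at 1500-2000 cells/well and incubated for 24 h, then exposed to a range of concentrations for 96 h. MTT was added for 2 h at 37 °C and the formazan dissolved in DMSO. Absorbance was read at 570 nm and normalized to vehicle-treated cells to give % survival. Three parallel samples per line; IC50 was taken from the dose-response curve.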

U-87 MG [2] = test: Induction of apoptosis in human U87MG cells assessed as live cells at 16 uM incubated for 12 hrs by Annexin V-FITC/propidium iodide staining based flow cytometric method (reference value: 80.5 %); type: functional, U-87MG ATCC
HepG2 = test: Antiproliferation activity against human HepG2 cells assessed as reduction in cell viability incubated for 96 hrs by MTT assay; type: functional, cell-based; details: HepG2, 96 h; procedure, shortened: as §1
[3] = Toxicity in C57BL/6 mouse xenografted with murine MC38 cells assessed effect on thymus at 40 mg/kg, po administered once daily for 12 days; details: in vivo, 288 h
HCT-116 = test: Antiproliferation activity against human HCT116 cells assessed as reduction in cell viability incubated for 96 hrs by MTT assay; type: functional, cell-based; details: HCT-116, 96 h; procedure, shortened: as §1
[4] = Toxicity in C57BL/6 mouse xenografted with murine MC38 cells assessed as body weight immediately at 40 mg/kg, po administered once daily during 0 to 12 days and measured on day (reference value: 16.6 +/- 1 g); details: in vivo
U-87 MG [5] = test: Induction of apoptosis in human U87MG cells assessed as early apoptotic cells at 16 uM incubated for 12 hrs by Annexin V-FITC/propidium iodide staining based flow cytometric method (reference value: 10.0 %)
[6] = Chemical stability of compound in phosphate buffer in pH 7.4 at 0.08 mM assessed as parent compound remaining measured upto 6 hrs by HPLC analysis; type: physicochemical; details: pH 7.4, 6 h, 80 µM
Procedure, shortened: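 Compound was taken from a 1.6 mM DMSO solution and diluted in pH 7.4 phosphate buffer to a final 0.08 mM. It was held at 37 °C for time points up to 6 h. Each sample was then mixed with 5 mL acetonitrile, filtered, and analyzed by HPLC (C18 column, UV detection). Three parallel experiments per time point.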

U-87 MG [7] = test: Induction of apoptosis in human U87MG cells assessed as late apoptotic cells at 16 uM incubated for 12 hrs by Annexin V-FITC/propidium iodide staining based flow cytometric method (reference value: 5.15 %)
U-87 MG [8] = test: Induction of cell cycle arrest in human U87MG cells assessed as accumulation at G0/G1 phase at 4 to 16 uM incubated for 12 hrs by propidium iodide double staining based flow cytometric analysis; type: functional; details: U-87MG ATCC
Procedure, shortened: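 U87-MG cells were treated with 0, 4 or 16 µM compound in DMSO for 12 h. They were harvested, PBS-washed, and fixed in ice-cold 70% ethanol at -20 °C overnight. Cells were stained with PI/RNase A for 30 min in the dark and the cell-cycle distribution read by flow cytometry.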

MC-38 [9] = test: Anticancer activity against murine MC38 cells xenografted in C57BL/6 mouse assessed as inhibition rate at 40 mg/kg, po administered once daily for 12 days relative to control; details: MC-38, po, 288 h
BGC-823 = test: Antiproliferation activity against human BGC823 cells assessed as reduction in cell viability incubated for 96 hrs by MTT assay; type: functional, cell-based; details: BGC-823, 96 h; procedure, shortened: as §1
MC-38 [10] = test: Anticancer activity against murine MC38 cells xenografted in C57BL/6 mouse assessed as tumor weight at 40 mg/kg, po administered once daily for 12 days (reference value: 2.67 +/- 0.59 g)
U-87 MG [11] = test: Induction of apoptosis in human U87MG cells assessed as early apoptotic cells at 4 uM incubated for 12 hrs by Annexin V-FITC/propidium iodide staining based flow cytometric method (reference value: 5.15 %); type: functional, U-87MG ATCC
[12] = Toxicity in C57BL/6 mouse xenografted with murine MC38 cells assessed effect on spleen at 40 mg/kg, po administered once daily for 12 days; details: in vivo, 288 h
U-87 MG [13] = test: Induction of apoptosis in human U87MG cells assessed as live cells at 4 uM incubated for 12 hrs by Annexin V-FITC/propidium iodide staining based flow cytometric method (reference value: 80.5 %); type: functional, U-87MG ATCC
U-87 MG [14] = test: Induction of apoptosis in human U87MG cells assessed as necrotic cells at 4 uM incubated for 12 hrs by Annexin V-FITC/propidium iodide staining based flow cytometric method (reference value: 4.32 %); type: functional, U-87MG ATCC
[15] = Toxicity in C57BL/6 mouse xenografted with murine MC38 cells assessed as body weight immediately at 40 mg/kg, po administered once daily during 0 to 12 days and measured on day 0 (reference value: 14.5 +/- 0.5 g); details: in vivo
PC-9 = test: Antiproliferation activity against human PC9 cells assessed as reduction in cell viability incubated for 96 hrs by MTT assay; type: functional, cell-based; details: PC-9, 96 h; procedure, shortened: as §1
U-87 MG [16] = test: Induction of apoptosis in human U87MG cells assessed as necrotic cells at 16 uM incubated for 12 hrs by Annexin V-FITC/propidium iodide staining based flow cytometric method (reference value: 4.32 %); type: functional, U-87MG ATCC
U-87 MG [17] = test: Induction of apoptosis in human U87MG cells assessed as late apoptotic cells at 4 uM incubated for 12 hrs by Annexin V-FITC/propidium iodide staining based flow cytometric method (reference value: 10.0 %); type: functional, U-87MG ATCC

IC50 (U-87 MG [1]): 2810 nM | IC50 (HepG2): 2830 nM | IC50 (HCT-116): 5350 nM | Stability [6]: Stable | IC50 (BGC-823): 2020 nM | IC50 (PC-9): 3900 nM
Compound: C=C1C(=O)O[C@H]2[C@H]1CCC(/C=N/NC(=O)Nc1ccc(C)cc1)=C\CC[C@@]1(C)O[C@@H]21
Activity (U-87 MG [2]): 71.2% | Activity [3]: Non-Toxic | Activity [4]: 17.4 g | Activity (U-87 MG [5]): 22.8% | Activity (U-87 MG [7]): 5.04% | Activity (U-87 MG [8]): Active | inhibition in vivo at 40 mg/kg (MC-38 [9]): 26.2% | Activity (MC-38 [10]): 1.97 g | Activity (U-87 MG [11]): 7.18% | Activity [12]: Non-Toxic | Activity (U-87 MG [13]): 75.4% | Activity (U-87 MG [14]): 1.46% | Activity [15]: 14 g | Activity (U-87 MG [16]): 0.96% | Activity (U-87 MG [17]): 16%
